The labels stand for the following.
B1: tRNA (parent)
chain: CUCUCGGUAGCCAAGUUGGUUUAAGGCGCAAGACUUUAAUUUAUCACUACGAAAUCUUGAGAUCGGGCGUUCGACUCGCCCCCGGGAGAUUUUUUCCUCGAGCAA

Fewer inactive variants are shown than the library holds. Bounds are passed on as bounds.

The variants in this data set derive from B1. Description: nonsense suppression (GFP-seq) (ratio to wild type); higher = more function; SUP4oc tRNA, yeast GFP reporter sort-seq. The procedure, abridged: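 To measure nonsense suppression, tRNA variants from a library carrying ~3% random mutations were integrated into the yeast genome alongside RFP and a GFP ochre reporter under galactose control. Growth took place in raffinose/galactose medium supplemented with 80 mg/L adenine, followed by sorting into GFP/RFP bins and Illumina sequencing of each bin (phred ≥30). For each variant with ≥100 reads and ≥30 cells, the bin median GFP/RFP values were weighted by its estimated cell share per bin and referenced to the unmutated parent tRNA.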
On to A13U U20A, for which the nonsense suppression was 0.189. As for G15A U57C G59C G78A, the nonsense suppression is no more than 0.026. Then A13C U17C U22G G85A, with 0.81; and A14U U21A A24G A31C C56G G88A, with no more than 0.026. Then G15C G18U U76G A87G, with no more than 0.026; and U16C A31G, with 1.07. Regarding G15U U17A U55C, the nonsense suppression is no more than 0.026. Then G15A C80U, with 0.167; and A13U G15A G73U, with no more than 0.026. Then A13U A24G G26C G32C A89C, with no more than 0.026; and U16C C83U, with 0.5; and A13G C82A, with no more than 0.026. In the case of A13G G67C C83G, the nonsense suppression is no more than 0.026. Then A13G C56G U71G, with no more than 0.026; and U16A U76C, with 1.19; and U16A A31G G86U, with no more than 0.026.

With A14G U16G C64U, the nonsense suppression was no more than 0.026. G15A G65A: the nonsense suppression is no more than 0.026. Then A13U A24G G61C, with 0.0375; and A13G C75A, with 0.71.

For the variant A13G C75U, the nonsense suppression came out at 0.305. Then U16A A62G U76G, with no more than 0.026; and A13C G78A, with 0.208; and U16A U17G, with 1.16. Then A13U G28C, with 0.227.

In the case of G15U U16A G59C G66C U70A C82G, the nonsense suppression is no more than 0.026. The result for G15U C68G reads no more than 0.026; that for A14U U57G, no more than 0.026; that for A13C A87C, 0.0539.

On to A13C A87G, for which the nonsense suppression was 0.127. Then A13G G85A, with 0.214; and G15C C27G A31C, with no more than 0.026. With G15C A23G G66A, the nonsense suppression is no more than 0.026. A14U U71A: the nonsense suppression was no more than 0.026. The result for U16C C68U reads 1.03; that for A14G C64A G65A, no more than 0.026.

Consider A13C U17A A31G, for which the nonsense suppression was determined as 0.849.

Consider A13C U63C, for which the nonsense suppression came out at 0.848. Then A13C U63A, with 1.17.

Turning to A13G U20A, the nonsense suppression was determined as 0.0339. Then A14C A31U A33U, with no more than 0.026; and A13U C29U C81U, with 0.0757; and U16C G61U G73A, with 0.438. Then A13G G61C, with 0.0301; and A13C C72U, with 0.23. Then A14G U35C, with no more than 0.026. As to G15U C29U, the nonsense suppression was no more than 0.026. Then G15U G19A A54U A62G C79A, with no more than 0.026; and A14C U16G U55C, with no more than 0.026. Then A14C U21G A23C G69A U70A, with no more than 0.026; and U16A G18U A24C U58G, with no more than 0.026; and U16C C27U, with 0.137. The result for G15U U35A U63C C68A reads no more than 0.026; that for A13C C29U, 0.806.

Take A13G U21C: the nonsense suppression worked out at 0.211.

Turning to A13G U21G, the nonsense suppression is 0.026. Then U16C U17G, with 1.07; and A13G A30G, with 0.105. The result for A14U A54C C68A G73C G84A reads 0.202; that for A13C C64U, 0.0428; that for A14U G85U G88U, no more than 0.026. The result for G15C G28U A62C G86C reads no more than 0.026; that for A13U U21A, 0.803; that for A13U U21G, 0.763. In the case of G15C A87U, the nonsense suppression was no more than 0.026.

A13C G61U A87C: the nonsense suppression was no more than 0.026. The result for U16C G32A G59A C82G reads no more than 0.026; that for A14C U63G A87C, no more than 0.026.

On to G15C G19C, for which the nonsense suppression is no more than 0.026. Turning to A14U C27A G78C A87C, the nonsense suppression is no more than 0.026. For A13U C77U, the nonsense suppression was 0.0452.

Consider A14C C56A C81G, for which the nonsense suppression is no more than 0.026. Turning to G15A G61C, the nonsense suppression is 0.034. The result for A14U G25C C27U reads no more than 0.026; that for G15C G25U, no more than 0.026; that for A13U C27U G85A, 0.22. The result for G15A C68U reads 0.0272; that for A14G U57C U58A, no more than 0.026. The result for G15A U22C reads 0.147; that for A13U G85A, 1.2. With A13U G15A, the nonsense suppression was 0.046. The result for U16C U17C G18A G67A reads no more than 0.026. Then A13U U16G C82U, with 0.377.

With A14C U16C G19A A23U C29U A30G C72G C82A, the nonsense suppression is no more than 0.026. With U16A C29U, the nonsense suppression was found to be 0.186. The result for U16A U20C reads 0.193. The result for U16A U20G reads 1.11; that for A13U A14C U35A A60C C72U, no more than 0.026; that for G15A G59C A87C, no more than 0.026. The result for U16A G85A reads 1.03.

Consider A13G C80U, for which the nonsense suppression amounted to 0.0419.

As for G15C C34A C82G, the nonsense suppression was determined as 0.816. The result for A13G A33U U57A reads no more than 0.026. Then A14G G28U G78C, with no more than 0.026; and A13U A54C G66A A74C G86A, with no more than 0.026; and A13C C72U C81U, with no more than 0.026.

For U16C C83G G86A A87G, the nonsense suppression is no more than 0.026.

Regarding A14U G61A, the nonsense suppression is 0.0341. Then A14U G18C C80U, with no more than 0.026. For the variant A14G A87U, the nonsense suppression was no more than 0.026. With A14G G26A G66C, the nonsense suppression was no more than 0.026. Then A13C C27A G61C C75G, with no more than 0.026. The result for G15A U20G reads 0.189; that for G15U U55A, no more than 0.026.

For G15A G73C C75G, the nonsense suppression is no more than 0.026. Then G15C U22G A23C, with no more than 0.026. The result for G15A G26U U55A reads no more than 0.026; that for A13U A74U, 0.051; that for U16C G61A U63A, 0.186. For G15A U21C C82A, the nonsense suppression was no more than 0.026. The result for U16A U71G C75G reads no more than 0.026; that for A13C G61A, 0.852; that for A14G A24C A31G C56G, no more than 0.026. The result for A13C C27U reads 0.0494; that for A14C G59A U70G, no more than 0.026.

Consider G15A A33G, for which the nonsense suppression came to 0.0395.

With A13U U57A G65A, the nonsense suppression was no more than 0.026.

Consider U16A C34G U63C C77G G86C, for which the nonsense suppression is no more than 0.026. For the variant A13U A54U, the nonsense suppression is 0.728. Then A14G G78A, with 0.0272.

Regarding A13C U21A, the nonsense suppression amounted to 1.19. The result for A13C U21C reads 1.17; that for U16A G61A, 0.819. The result for A13C G28C reads 0.794; that for A13C G28A, 1.08. Then A13C G28U, with 0.0283. Take A13G A31G: the nonsense suppression was determined as 0.149. Then A13C C68G G88A, with no more than 0.026; and A14C C56G C72G G86A, with no more than 0.026; and A13U C79U, with 0.175. The result for A13G C29A reads 0.03. The result for U16C A30G reads 1.17; that for A13U U16G, 0.819. Turning to A13U U16A, the nonsense suppression is 0.837. Then A14C G59U, with no more than 0.026.

With U16C A23G G28U, the nonsense suppression was no more than 0.026. The result for A14C C68G reads no more than 0.026; that for A14U G66A, no more than 0.026. The result for A14C G65A reads no more than 0.026.

For A13U U57A, the nonsense suppression was determined as 0.0273. Turning to A13C G25A, the nonsense suppression was 0.0288. Then A14U G18U A23U C27G, with no more than 0.026; and A13G A87G, with 0.14; and U16A U21G, with 0.752. Take A13C U16A: the nonsense suppression worked out at 1.17.

In the case of A13C U16C, the nonsense suppression is 1.12. Then A13U G59U C80G, with no more than 0.026; and A13U U16G A33U, with 0.0384; and A13C U35G U57C, with no more than 0.026. The result for A13G C29G G61U U70G reads no more than 0.026; that for U16A U22G C79U, 0.208; that for A13U U21A U35C G84U, no more than 0.026.

For the variant U16C C82G, the nonsense suppression is no more than 0.026. Then G15C G65A, with no more than 0.026. Then A13C G88A, with 0.0766; and A14U G15C A60C C79U, with no more than 0.026; and A13C U17G C82U, with 0.142. Consider A14C U71A, for which the nonsense suppression was no more than 0.026. Then U16C A31G U57C, with 0.922. The result for A14C G65C C80G A87C reads no more than 0.026; that for G15C C56A, no more than 0.026; that for A13C C75U G85U, 0.333.

G15A U16A: the nonsense suppression stood at 0.0275.

Regarding A13C C75U, the nonsense suppression came out at 1.09. Then A13C C75G, with 1.15; and A13C C75A, with 1.09.

With G15C U22C G28C, the nonsense suppression is no more than 0.026.

Source of the values: the RNAGym collection of RNA variant scans (doi:10.1101/gad.245936.114).
